# Source: PubChem BioAssay (several laboratories)
# Only a selection was taken, and hits are over-represented in it overall.
# UPR CHOP act = apoptotic UPR (CHOP) activation. CHO-CHOP luciferase reporter, luminescence; percent of tunicamycin response over DMSO baseline. activation, % at 10 µM. 330,000 compounds, 0.34% hits;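 active means at 10 µM dose, activation of 40% or more, normalized to positive control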;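 further: 100% = tunicamycin at 10 µg/mL and 0% = DMSO alone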
#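 System: CHO-CHOP luciferase reporter cell line | Buffer or medium: F12 medium containing 10% fetal bovine serum | Doses: One dose, 10 µM in 0.5% DMSO | Times: 6 h compound exposure at 37 °C after overnight seeding | Signal: Luciferase luminescence | Read-out: % activation vs tunicamycin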
# CHOP inh = inhibitors of CHOP induction in ER stress response | CHO-K1 CHOP-promoter luciferase, tunicamycin-induced, 15-18 h | inhibition, % at 10 µM | 220,000 compounds, 3.8% hits | AID 2732;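 active means compounds that reduced the stress-induced luciferase reporter signal by more than about 70% of percent inhibition, limit read from the data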;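 further: 0% = tunicamycin plus vehicle and 100% = wells without tunicamycin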
# NOD2 RIPK2 PPI = NOD2-RIPK2 protein interaction inhibition. O43353. inhibition, % at 4.98 µM. CHO BLA complementation NOD2-RIPK2, CCF4 ratio. AID 624267. 360,000 compounds, 0.38% hits; in the data active means inhibition above about 21%;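 further: 0% = vehicle only and 100% = reference blocker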
# Target sequence (O43353 whole entry, looked up): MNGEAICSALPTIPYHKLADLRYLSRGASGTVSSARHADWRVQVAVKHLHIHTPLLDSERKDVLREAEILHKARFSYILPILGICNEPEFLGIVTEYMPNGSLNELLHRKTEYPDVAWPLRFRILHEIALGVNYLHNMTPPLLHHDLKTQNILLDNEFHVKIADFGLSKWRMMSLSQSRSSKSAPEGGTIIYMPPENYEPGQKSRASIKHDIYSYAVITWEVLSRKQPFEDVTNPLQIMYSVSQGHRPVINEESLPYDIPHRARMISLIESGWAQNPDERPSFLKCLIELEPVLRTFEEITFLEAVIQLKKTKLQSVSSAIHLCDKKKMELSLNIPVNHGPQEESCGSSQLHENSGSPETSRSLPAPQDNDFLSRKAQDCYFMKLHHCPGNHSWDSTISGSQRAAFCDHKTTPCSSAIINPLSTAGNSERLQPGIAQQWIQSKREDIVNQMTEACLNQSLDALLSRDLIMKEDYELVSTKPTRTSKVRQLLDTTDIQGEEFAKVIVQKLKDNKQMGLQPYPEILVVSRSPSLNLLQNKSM
# TLR9-MyD88 block = TLR9-MyD88 interaction inhibition; Q9NR96+Q99836; CHO BLA complementation TLR9-MyD88, CCF4 FRET ratio; inhibition, % at 4.98 µM; 340,000 compounds, 0.21% hits; AID 504734;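 active means inhibition above the mean over all tested compounds plus 3 SD, cut at about 21% in these data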;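 further: 0% = DMSO only wells and 100% = clavulanate BLA inhibitor control wells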
# UPR XBP1 act = adaptive UPR (XBP1) activation | CHO-XBP1 luciferase reporter, IRE1-XBP1 UPR activation, luminescence; percent of tunicamycin response, DMSO as zero | activation, % at 20 µM | 330,000 compounds, 0.33% hits | AID 463104;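 active means versus positive control, 20 µM dose yields 30% or more activation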;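 further: 100% = tunicamycin at 10 µg/mL and 0% = DMSO only wells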
#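 Material: IRE1-XBP1 luciferase reporter CHO line / Quantity: one thousand reporter cells per well / Buffer or medium: F12 with 10% serum / Compound: 20 µM single concentration, DMSO 1% / Times: 6 h treatment, 37 °C / Detection: Steady-Glo luciferase glow luminescence, 10 min after reagent addition / Benchmarks: tunicamycin high, DMSO low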
# TLR4-MyD88 BLA = inhibitors of human TLR4-MyD88 binding; HeLa CL3-4 TLR4/MyD88 BLA complementation, FRET ratio; inhibition, % at 8.4 µM; 200,000 compounds, 0.18% hits; O00206+Q99836; in the data active means inhibition above about 25%;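 further: 0% = vehicle and 100% = reference inhibitor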
# * hit, by the source's call; nt = not tested or not shown.
SMILES,UPR CHOP act,CHOP inh,NOD2 RIPK2 PPI,TLR9-MyD88 block,UPR XBP1 act,TLR4-MyD88 BLA
O=C(COc1ccc(Cl)cc1)NCCSCc1ccccc1Cl,0,20,3,-6,-1,-6
C=CCNC(=O)CN(c1ccc(F)c(Cl)c1)S(C)(=O)=O,-2,79*,-2,10,-1,1
COc1ccc(OCc2nnc(SCC(=O)Nc3ccc(C)cc3)o2)cc1,0,nt,3,2,0,nt
Cc1snc2sc(C(=O)c3ccc(Br)cc3)c(N)c12,4,92*,5,1,24,19
CCn1c(C)cc(/C=C2/NC(=O)N(CC(=O)Nc3cccc(C)c3)C2=O)c1C,nt,51,-3,6,nt,-2
FC(F)Oc1ccc(/C=N/NC(=S)Nc2cc(C(F)(F)F)ccc2Cl)cc1,0,76*,2,-14,-1,-4
CC1NC(=O)c2cc3ccccc3cc2-n2c1nc1ccc(F)cc1c2=O (stereo not given),nt,nt,3,-31,nt,nt
CC(C)c1nc(SCC(=O)Nc2cccc(C(F)(F)F)c2)c2c(=O)n(C)c(=O)n(C)c2n1,1,70*,-3,-2,-5,-7
C[C@H](CO)N1C[C@H](C)[C@H](CN(C)C(=O)C2CC2)OCc2cnnn2CCCC1=O,nt,nt,-6,1,nt,nt
Cc1cnc(NC(=O)C2CCC(C(C)(C)C)CC2)s1 (stereo not given),7,nt,-12,-1,4,nt
O=C(CC1SC(=O)N(Cc2cccc3ccccc23)C1=O)Nc1nccs1 (stereo not given),0,73*,-2,0,0,-9
N#C/C(=N\Nc1cccc([N+](=O)[O-])c1)C(=O)c1ccc(Br)cc1,2,79*,-1,6,1,6
CC(=O)N1N=C(c2ccc(Cl)cc2)OC1c1ccc(C(C)C)cc1 (stereo not given),4,12,4,4,2,-11
CCNC(=S)N/N=C/c1ccc(OCCOc2ccccc2C)cc1,-2,85*,-1,0,3,13
Cc1nn(S(=O)(=O)c2ccccc2)c(C)c1Sc1ccc([N+](=O)[O-])cc1,3,80*,-2,3,-2,-14
CCOC(=O)c1sc2nc(NC(=O)C3CC3)sc2c1C,6,99*,4,13,3,4
CCN1CCN(CC(=O)Nc2ccc(Cl)c(S(=O)(=O)N(C)C)c2)CC1,-1,8,-11,-4,-2,-7
CCc1nc(N2CCCC(C)C2)c2oc3ccccc3c2n1 (stereo not given),-2,72*,-7,2,0,-12
CC1(Oc2ccc(CC#N)cc2)CCN(Cc2ccc(-n3ccnc3)cc2)C1 (stereo not given),nt,nt,-8,nt,nt,nt
Cn1cccc1C(=O)NC(=O)COC(=O)CC12CC3CC(CC(Br)(C3)C1)C2,0,29,5,-2,0,-1
Cc1ccc(-c2cc(C(F)F)nc(NCC3CCCO3)n2)cc1 (stereo not given),1,86*,-3,3,11,-19
O=C(O)c1ccc(-c2nn3c(=O)cc(N4CCNCC4)nc3s2)cc1,nt,nt,2,nt,nt,nt
C1=C(CCNc2ncnc3c2[nH]c2ccccc23)CCCC1,nt,80*,8,-3,nt,15
Cc1ccc(S(=O)(=O)NNC(=O)c2ccncc2)cc1[N+](=O)[O-],0,nt,2,-5,-4,nt
C/C(=N\NC(=O)COc1ccc(C(C)(C)C)cc1)c1ccc2c(c1)OCCO2,2,52,5,1,-2,-14
SMILES,UPR CHOP act,CHOP inh,NOD2 RIPK2 PPI,TLR9-MyD88 block,UPR XBP1 act,TLR4-MyD88 BLA
COc1cc(-c2cnc3c(NC(C)=O)cc(-c4cccc(C(=O)NCCO)c4)cn23)cc(OC)c1OC,nt,nt,-16,nt,nt,nt
CCN(CC(=O)Nc1ccc2c(c1)OCCO2)C(=O)C(C)Oc1ccc(F)cc1 (stereo not given),nt,nt,-8,6,nt,nt
CCOc1ccccc1NC(=O)c1cc(C(=O)c2cc(Br)ccc2O)coc1=N,0,72*,4,1,-3,7
COc1cccc(/C=N/Nc2snc(SC)c2C#N)c1,4,81*,-6,6,2,-9
CCCc1[nH]nc2c1C(/C(C)=C/c1ccccc1)C(C#N)=C(N)O2 (stereo not given),0,71*,-8,-2,-5,10
CC(=O)Nc1ccc(NS(=O)(=O)c2cc([N+](=O)[O-])ccc2C)cc1,2,-8,1,3,-3,-5
COc1cc([N+](=O)[O-])ccc1NC(=S)Nc1cc(C(=O)OC(C)C)cc(C(=O)OC(C)C)c1,15,85*,3,3,0,6
Cc1cc(C)cc(NS(=O)(=O)c2ccc3c(c2)c(=O)n(C)c(=O)n3C)c1,-1,93*,3,-7,-4,2
CCCC1CCC(c2ccc(/C(N)=N/O)cc2)CC1 (stereo not given),3,81*,4,-3,4,8
COc1cc(C(=O)NCC(c2cccs2)N2CCOCC2)ccc1OCc1ccccc1 (stereo not given),nt,nt,-5,1,nt,nt
Cc1cccc(NC(=O)c2cc(NC(=O)C3CCCCC3C(=O)O)ccc2N2CCCCC2)c1 (stereo not given),2,77*,3,7,0,-4
CCc1ccc2[nH]c(=O)c(CN(Cc3ccc4c(c3)OCO4)Cc3nnnn3C3CCCC3)cc2c1,0,82*,4,-3,10,-5
Cc1cc(C)n(-c2cc(N3CCN(C(=O)c4ccc(C(C)(C)C)cc4)CC3)ccc2[N+](=O)[O-])n1,3,73*,0,5,0,5
COc1ccc(C(=O)C(=NNc2ccccc2)c2ccc(OC)cc2)cc1,nt,nt,-9,3,nt,nt
O=C1CCCCC1C1(O)C(=O)Nc2ccccc21 (stereo not given),nt,nt,-3,1,nt,nt
CN=C1S/C(=C\c2cc(C)n(-c3ccccc3F)c2C)C(=O)N1C,-5,96*,-1,-21,0,-2
COc1ccc(-c2cc(=O)oc3c(C)c(OC(C)C(C)=O)ccc23)cc1 (stereo not given),-1,nt,3,1,1,nt
COCCOc1cc(Nc2nnc(C(F)(F)F)s2)c(Cl)cc1Cl,2,77*,8,1,0,-4
Nc1nc(Nc2ccc(Cl)cc2Cl)nc(C(F)(F)F)n1,3,75*,-6,-14,3,-14
COc1cc(/C=C2\SC(=S)N(NC(=O)c3cccnc3)C2=O)ccc1O,0,17,11,8,-1,nt
CCCCc1nc(Cl)c(C#N)c2c1CCC2,1,19,-9,nt,-3,nt
O=C1N=c2ccccc2=C1c1sc(Nc2cccc(O)c2)nc1O,6,nt,-1,-15,2,nt
COc1ccc2cc(C)c(SCC(=O)Nc3cc(C)on3)nc2c1,13,84*,-7,-8,23,3
COc1ccc2c(c1)CCc1c(C(=O)Nc3ccc(OC)c(OC)c3)noc1-2,2,76*,-4,8,4,-1
O=C(/C=C/c1ccccc1)NC(=S)Nc1ccc2c3c(cccc13)CC2,-2,75*,-8,-12,-6,2
CCN(C(=O)c1ccc2c(Cl)c3c(nc2c1)CCC3)c1cccc(C)c1,nt,48,nt,nt,nt,-1
